Reference: ChEMBL document CHEMBL1649231, “In vitro activities of panduratin A against clinical Staphylococcus strains” (2009)
In brackets after ≈: the same amount, converted by molar mass.

Key:
Type in all cases: functional
[1] = test system: Staphylococcus aureus; experiment: Antimicrobial activity against methicillin-resistant Staphylococcus aureus after 24 hrs by broth microdilution method
Summary of the method: (§1)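 Clinical isolates came from blood, body fluids, genital secretions, pus or sputum, identified conventionally or by Vitek. MICs were run by CLSI M7-A6 broth microdilution in Mueller-Hinton broth with 5 × 10^5 CFU/ml inoculum. Agents were twofold serially diluted, starting from 10% DMSO. Drug-free and uninoculated controls were included. Plates were incubated aerobically at 37°C for 24 h; MIC is the lowest concentration giving no visible growth.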

[2] = test system: Staphylococcus haemolyticus; experiment: Antimicrobial activity against methicillin-resistant coagulase-negative Staphylococcus haemolyticus after 24 hrs by broth microdilution method; summary of the method: as §1
[3] = test system: Staphylococcus epidermidis; experiment: Bactericidal activity against methicillin-resistant coagulase-negative Staphylococcus epidermidis after 24 hrs by plate counting method
[4] = test system: Staphylococcus epidermidis; experiment: Antimicrobial activity against methicillin-resistant coagulase-negative Staphylococcus epidermidis assessed as susceptible isolates after 24 hrs by broth microdilution method
[5] = test system: Staphylococcus hominis; experiment: Bactericidal activity against methicillin-resistant coagulase-negative Staphylococcus hominis after 24 hrs by plate counting method
[6] = test system: Staphylococcus aureus; experiment: Bactericidal activity against methicillin-susceptible Staphylococcus aureus after 24 hrs by plate counting method
Summary of the method: (§2)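 Clinical staphylococcal isolates from patient body fluids, blood, genital secretions, pus or sputum; species by conventional methods or Vitek. Twofold dilutions in Mueller-Hinton broth, inoculum 5 × 10^5 CFU/ml, 37°C aerobic 24 h (CLSI M7-A6 microdilution). About 100 μl from each well without visible growth spread on MHA; 37°C 24 h. MBC = lowest concentration giving no growth on agar.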

[7] = test system: Staphylococcus hominis; experiment: Antimicrobial activity against methicillin-resistant coagulase-negative Staphylococcus hominis after 24 hrs by broth microdilution method; summary of the method: as §1
[8] = test system: Staphylococcus aureus; experiment: Bactericidal activity against methicillin-resistant Staphylococcus aureus after 24 hrs by plate counting method
[9] = test system: Staphylococcus aureus; experiment: Antimicrobial activity against methicillin-susceptible Staphylococcus aureus assessed as susceptible isolates after 24 hrs by broth microdilution method
[10] = test system: Staphylococcus aureus; experiment: Antimicrobial activity against methicillin-resistant Staphylococcus aureus assessed as susceptible isolates after 24 hrs by broth microdilution method
[11] = test system: Staphylococcus simulans; experiment: Bactericidal activity against methicillin-resistant coagulase-negative Staphylococcus simulans after 24 hrs by plate counting method; summary of the method: as §2
[12] = test system: Mammaliicoccus sciuri; experiment: Antimicrobial activity against methicillin-resistant coagulase-negative Staphylococcus sciuri assessed as susceptible isolates after 24 hrs by broth microdilution method
[13] = test system: Mammaliicoccus sciuri; experiment: Antimicrobial activity against methicillin-resistant coagulase-negative Staphylococcus sciuri assessed as resistant isolates after 24 hrs by broth microdilution method
[14] = test system: Mammaliicoccus sciuri; experiment: Bactericidal activity against methicillin-resistant coagulase-negative Staphylococcus sciuri after 24 hrs by plate counting method; summary of the method: as §2
[15] = test system: Staphylococcus hominis; experiment: Antimicrobial activity against methicillin-susceptible coagulase-negative Staphylococcus hominis assessed as resistant isolates after 24 hrs by broth microdilution method
[16] = test system: Staphylococcus epidermidis; experiment: Antimicrobial activity against methicillin-susceptible coagulase-negative Staphylococcus epidermidis assessed as resistant isolates after 24 hrs by broth microdilution method
[17] = test system: Staphylococcus haemolyticus; experiment: Antimicrobial activity against methicillin-susceptible coagulase-negative Staphylococcus haemolyticus assessed as susceptible isolates after 24 hrs by broth microdilution method
[18] = test system: Staphylococcus simulans; experiment: Bactericidal activity against methicillin-susceptible coagulase-negative Staphylococcus simulans after 24 hrs by plate counting method; summary of the method: as §2
[19] = test system: Mammaliicoccus sciuri; experiment: Antimicrobial activity against methicillin-susceptible coagulase-negative Staphylococcus sciuri after 24 hrs by broth microdilution method; summary of the method: as §1
[20] = test system: Staphylococcus aureus; experiment: Antimicrobial activity against methicillin-resistant Staphylococcus aureus assessed as resistant isolates after 24 hrs by broth microdilution method
[21] = Staphylococcus epidermidis, 24 h

| Molecule | MIC50 [1] | MIC90 [1] | MIC50 [2] | MIC90 [2] | MBC50 [3] | Activity [4] | MBC50 [5] | MBC50 [6] | MBC90 [6] | MIC50 [7] | MIC90 [7] | MBC50 [8] | MBC90 [8] | Activity [9] | Activity [10] | MBC50 [11] | Activity [12] | Activity [13] | MBC50 [14] | Activity [15] | further results |
| --- | --- | --- | --- | --- | --- | --- | --- | --- | --- | --- | --- | --- | --- | --- | --- | --- | --- | --- | --- | --- | --- |
| CN(C)[C@@H]1C(O)=C(C(N)=O)C(=O)[C@@]2(O)C(O)=C3C(=O)c4c(O)cccc4[C@@](C)(O)[C@H]3C[C@@H]12 [TETRACYCLINE] | 16 µg/mL (≈ 36 µM) | 32 µg/mL (≈ 72 µM) | 1 µg/mL (≈ 2.25 µM) | 64 µg/mL (≈ 144 µM) | 4 µg/mL (≈ 9 µM) | 18% | 4 µg/mL (≈ 9 µM) | 8 µg/mL (≈ 18 µM) | 32 µg/mL (≈ 72 µM) | 1 µg/mL (≈ 2.25 µM) | 64 µg/mL (≈ 144 µM) | 64 µg/mL (≈ 144 µM) | 512 µg/mL (≈ 1150 µM) | 70% | 30% | 4 µg/mL (≈ 9 µM) | 7% | 75% | 4 µg/mL (≈ 9 µM) | 12% | MBC [3, 21]: 0.5 µg/mL (≈ 1.13 µM); MBC ([5]; Staphylococcus hominis, 24 h): 0.5 µg/mL (≈ 1.13 µM); MBC ([6]; Staphylococcus aureus, 24 h): 1 µg/mL (≈ 2.25 µM); MBC ([8]; Staphylococcus aureus, 24 h): 2 µg/mL (≈ 4.5 µM); MBC ([11]; Staphylococcus simulans, 24 h): 0.5 µg/mL (≈ 1.13 µM); MBC ([14]; Mammaliicoccus sciuri, 24 h): 0.5 µg/mL (≈ 1.13 µM); Activity [16]: 12%; Activity [17]: 69%; MBC50 [18]: 8 µg/mL (≈ 18 µM); MBC90 [18]: 128 µg/mL (≈ 288 µM); MBC ([18]; Staphylococcus simulans, 24 h): 1 µg/mL (≈ 2.25 µM); MIC [19]: 0.5 µg/mL (≈ 1.13 µM); MIC50 [19]: 0.5 µg/mL (≈ 1.13 µM); MIC90 [19]: 32 µg/mL (≈ 72 µM) |
| CN[C@H](CC(C)C)C(=O)N[C@H]1C(=O)N[C@@H](CC(N)=O)C(=O)N[C@H]2C(=O)N[C@H]3C(=O)N[C@H](C(=O)N[C@H](C(=O)O)c4cc(O)cc(O)c4-c4cc3ccc4O)[C@H](O)c3ccc(c(Cl)c3)Oc3cc2cc(c3O[C@@H]2O[C@H](CO)[C@@H](O)[C@H](O)[C@H]2O[C@H]2C[C@](C)(N)[C@H](O)[C@H](C)O2)Oc2ccc(cc2Cl)[C@H]1O [VANCOMYCIN] | 0.5 µg/mL (≈ 0.345 µM) | 0.5 µg/mL (≈ 0.345 µM) | 0.125 µg/mL (≈ 0.0863 µM) | 2 µg/mL (≈ 1.38 µM) | 2 µg/mL (≈ 1.38 µM) | 100% | 2 µg/mL (≈ 1.38 µM) | 1 µg/mL (≈ 0.69 µM) | 2 µg/mL (≈ 1.38 µM) | 0.125 µg/mL (≈ 0.0863 µM) | 2 µg/mL (≈ 1.38 µM) | 1 µg/mL (≈ 0.69 µM) | 2 µg/mL (≈ 1.38 µM) | 100% | 100% | 2 µg/mL (≈ 1.38 µM) | 0% | 0% | 2 µg/mL (≈ 1.38 µM) | 0% | MIC [2]: 0.125 µg/mL (≈ 0.0863 µM); MBC90 [3]: 4 µg/mL (≈ 2.76 µM); MBC [3, 21]: 0.5 µg/mL (≈ 0.345 µM); MBC90 [5]: 4 µg/mL (≈ 2.76 µM); MBC ([5]; Staphylococcus hominis, 24 h): 0.5 µg/mL (≈ 0.345 µM); MBC ([6]; Staphylococcus aureus, 24 h): 0.25 µg/mL (≈ 0.173 µM); MIC [7]: 0.125 µg/mL (≈ 0.0863 µM); MBC ([8]; Staphylococcus aureus, 24 h): 0.5 µg/mL (≈ 0.345 µM); Activity [20]: 0%; MBC90 [11]: 4 µg/mL (≈ 2.76 µM); MBC ([11]; Staphylococcus simulans, 24 h): 0.5 µg/mL (≈ 0.345 µM); MBC90 [14]: 4 µg/mL (≈ 2.76 µM); MBC ([14]; Mammaliicoccus sciuri, 24 h): 0.5 µg/mL (≈ 0.345 µM); Activity [16]: 0%; Activity [17]: 100%; MBC50 [18]: 1 µg/mL (≈ 0.69 µM); MBC90 [18]: 4 µg/mL (≈ 2.76 µM); MBC ([18]; Staphylococcus simulans, 24 h): 0.125 µg/mL (≈ 0.0863 µM); MIC50 [19]: 0.25 µg/mL (≈ 0.173 µM); MIC90 [19]: 1 µg/mL (≈ 0.69 µM) |
| GENTAMICIN | 32 µg/mL | 64 µg/mL | 8 µg/mL | 64 µg/mL | 8 µg/mL | 45% | 8 µg/mL | 8 µg/mL | 128 µg/mL | 8 µg/mL | 64 µg/mL | 64 µg/mL | 128 µg/mL | 52% | 15% | 8 µg/mL | 7% | 48% | 8 µg/mL | 27% | MBC [3]: 0.25 µg/mL; MBC90 [3]: 128 µg/mL; MBC [5]: 0.25 µg/mL; MBC90 [5]: 128 µg/mL; MBC [6]: 0.5 µg/mL; MBC [8]: 2 µg/mL; Activity [20]: 63%; MBC [11]: 0.25 µg/mL; MBC90 [11]: 128 µg/mL; MBC [14]: 0.25 µg/mL; MBC90 [14]: 128 µg/mL; Activity [16]: 27%; Activity [17]: 73%; MBC [18]: 0.25 µg/mL; MBC50 [18]: 1 µg/mL; MBC90 [18]: 64 µg/mL; MIC50 [19]: 0.125 µg/mL; MIC90 [19]: 32 µg/mL |
